Assay results taken from ChEMBL document CHEMBL5724801, “EUbOPEN Chemogenomics Library - Multiplex” (2024).
“And” between values parts separate entries of the source, which are not always exact repeats. Equal values may be shown once.

System: U2OS
Experiment: Multiplex assay against U2OS
Format: toxicity, cell-based
Settings: human
In short: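 With compound added, live cells were imaged on a CQ1 microscope at 37°C and 5% CO2; staining with Hoechst33342, BioTracker Green Microtubule Cytoskeleton Dye, MitoTracker Red and Annexin V Alexa Fluor 680 had been done at seeding. The CellPathfinder machine-learning gating scheme split cells into Hoechst high-intensity objects or normal cells, normal cells into healthy, pyknosed or fragmented nuclei, and pyknosed cells into mitotic or apoptotic. The tubulin, mitochondrial-mass and membrane-permeability phenotypes are per cents of healthy-nucleus cells.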

[1] = 12 h, 1 µM, compound concentration 1 uM
[2] = 12 h, 10 µM, compound concentration 10 uM
[3] = 24 h, 1 µM, compound concentration 1 uM
[4] = 24 h, 10 µM, compound concentration 10 uM
[5] = 48 h, 1 µM, compound concentration 1 uM
[6] = 48 h, 10 µM, compound concentration 10 uM

COc1cc(C(=O)N2CC[C@@H](O)[C@@H](N)C2)cc2nc(-c3cc4ccccc4n3CC3CC3)n(C)c12.Cl
Population Apoptotic (%) [1]: 50% and 75%
Population Fragmented Nuclei (%) [1]: 32% and 15%
Population Healthy Nuclei (%) [1]: 53% and 75%
Population Hoechst High Intensity Objects (%) [1]: 4% and 1%
Population Membrane Permeable-Phenotype (%) [1]: 38% and 20%
Population Mitochondria Different-Phenotype (%) [1]: 16% and 18%
Population Mitotic Cells (%) [1]: 50% and 25%
Population Normal (%) [1]: 95% and 98%
Population Pyknosed Nuclei (%) [1]: 14% and 8%
Population Tubulin-Different-Phenotype (%) [1]: 29% and 15%
Total Cell Count [1]: 223 and 92
Population Apoptotic (%) [2]: 68% and 56%
Population Fragmented Nuclei (%) [2]: 23% and 16%
Population Healthy Nuclei (%) [2]: 38% and 61%
Population Hoechst High Intensity Objects (%) [2]: 6% and 5%
Population Membrane Permeable-Phenotype (%) [2]: 75% and 79%
Population Mitochondria Different-Phenotype (%) [2]: 88% and 91%
Population Mitotic Cells (%) [2]: 31% and 44%
Population Normal (%) [2]: 93% and 94%
Population Pyknosed Nuclei (%) [2]: 37% and 22%
Population Tubulin-Different-Phenotype (%) [2]: 96% and 94%
Total Cell Count [2]: 208 and 120
Population Apoptotic (%) [3]: 78% and 75%
Population Fragmented Nuclei (%) [3]: 28% and 18%
Population Healthy Nuclei (%) [3]: 54% and 69%
Population Hoechst High Intensity Objects (%) [3]: 3% and 2%
Population Membrane Permeable-Phenotype (%) [3]: 19% and 17%
Population Mitochondria Different-Phenotype (%) [3]: 14% and 18%
Population Mitotic Cells (%) [3]: 21% and 25%
Population Normal (%) [3]: 96% and 97%
Population Pyknosed Nuclei (%) [3]: 17% and 11%
Population Tubulin-Different-Phenotype (%) [3]: 12% and 17%
Total Cell Count [3]: 243 and 109
Population Apoptotic (%) [4]: 84% and 71%
Population Fragmented Nuclei (%) [4]: 25% and 26%
Population Healthy Nuclei (%) [4]: 35% and 48%
Population Hoechst High Intensity Objects (%) [4]: 4%
Population Membrane Permeable-Phenotype (%) [4]: 57% and 50%
Population Mitochondria Different-Phenotype (%) [4]: 88% and 85%
Population Mitotic Cells (%) [4]: 15% and 28%
Population Normal (%) [4]: 95%
Population Pyknosed Nuclei (%) [4]: 38% and 25%
Population Tubulin-Different-Phenotype (%) [4]: 78% and 90%
Total Cell Count [4]: 222 and 133
Population Apoptotic (%) [5]: 82% and 76%
Population Fragmented Nuclei (%) [5]: 23%
Population Healthy Nuclei (%) [5]: 61%
Population Hoechst High Intensity Objects (%) [5]: 2%
Population Membrane Permeable-Phenotype (%) [5]: 9% and 17%
Population Mitochondria Different-Phenotype (%) [5]: 5% and 11%
Population Mitotic Cells (%) [5]: 17% and 23%
Population Normal (%) [5]: 97%
Population Pyknosed Nuclei (%) [5]: 15% and 14%
Population Tubulin-Different-Phenotype (%) [5]: 5% and 12%
Total Cell Count [5]: 304 and 149
Population Apoptotic (%) [6]: 88% and 92%
Population Fragmented Nuclei (%) [6]: 29% and 30%
Population Healthy Nuclei (%) [6]: 35%
Population Hoechst High Intensity Objects (%) [6]: 12% and 6%
Population Membrane Permeable-Phenotype (%) [6]: 47%
Population Mitochondria Different-Phenotype (%) [6]: 65% and 84%
Population Mitotic Cells (%) [6]: 11% and 7%
Population Normal (%) [6]: 87% and 93%
Population Pyknosed Nuclei (%) [6]: 35% and 34%
Population Tubulin-Different-Phenotype (%) [6]: 62% and 75%
Total Cell Count [6]: 232 and 131

CN(C)CCCc1cc(C(=O)Nc2ccc(-c3ccncc3)cc2)ccc1O.Cl.Cl
Population Apoptotic (%) [1]: 89% and 100%
Population Fragmented Nuclei (%) [1]: 29% and 10%
Population Healthy Nuclei (%) [1]: 60% and 75%
Population Hoechst High Intensity Objects (%) [1]: 2% and 0%
Population Membrane Permeable-Phenotype (%) [1]: 6% and 2%
Population Mitochondria Different-Phenotype (%) [1]: 0% and 1%
Population Mitotic Cells (%) [1]: 10% and 0%
Population Normal (%) [1]: 97% and 99%
Population Pyknosed Nuclei (%) [1]: 9% and 13%
Population Tubulin-Different-Phenotype (%) [1]: 3% and 0%
Total Cell Count [1]: 199 and 124
Population Apoptotic (%) [2]: 77% and 42%
Population Fragmented Nuclei (%) [2]: 28% and 24%
Population Healthy Nuclei (%) [2]: 62% and 63%
Population Hoechst High Intensity Objects (%) [2]: 4% and 1%
Population Membrane Permeable-Phenotype (%) [2]: 7% and 4%
Population Mitochondria Different-Phenotype (%) [2]: 1% and 8%
Population Mitotic Cells (%) [2]: 22% and 57%
Population Normal (%) [2]: 95% and 98%
Population Pyknosed Nuclei (%) [2]: 9% and 12%
Population Tubulin-Different-Phenotype (%) [2]: 2%
Total Cell Count [2]: 237 and 113
Population Apoptotic (%) [3]: 100% and 94%
Population Fragmented Nuclei (%) [3]: 28% and 11%
Population Healthy Nuclei (%) [3]: 65% and 77%
Population Hoechst High Intensity Objects (%) [3]: 2% and 4%
Population Membrane Permeable-Phenotype (%) [3]: 5% and 7%
Population Mitochondria Different-Phenotype (%) [3]: 2% and 5%
Population Mitotic Cells (%) [3]: 0% and 5%
Population Normal (%) [3]: 97% and 95%
Population Pyknosed Nuclei (%) [3]: 6% and 11%
Population Tubulin-Different-Phenotype (%) [3]: 3% and 5%
Total Cell Count [3]: 247 and 178
Population Apoptotic (%) [4]: 72% and 66%
Population Fragmented Nuclei (%) [4]: 28% and 21%
Population Healthy Nuclei (%) [4]: 58% and 63%
Population Hoechst High Intensity Objects (%) [4]: 4% and 0%
Population Membrane Permeable-Phenotype (%) [4]: 6% and 4%
Population Mitochondria Different-Phenotype (%) [4]: 3% and 8%
Population Mitotic Cells (%) [4]: 27% and 33%
Population Normal (%) [4]: 95% and 100%
Population Pyknosed Nuclei (%) [4]: 13% and 15%
Population Tubulin-Different-Phenotype (%) [4]: 1% and 2%
Total Cell Count [4]: 257 and 118
Population Apoptotic (%) [5]: 88% and 93%
Population Fragmented Nuclei (%) [5]: 25% and 15%
Population Healthy Nuclei (%) [5]: 69% and 71%
Population Hoechst High Intensity Objects (%) [5]: 3%
Population Membrane Permeable-Phenotype (%) [5]: 5% and 7%
Population Mitochondria Different-Phenotype (%) [5]: 3%
Population Mitotic Cells (%) [5]: 11% and 6%
Population Normal (%) [5]: 96%
Population Pyknosed Nuclei (%) [5]: 5% and 13%
Population Tubulin-Different-Phenotype (%) [5]: 3% and 4%
Total Cell Count [5]: 338 and 259
Population Apoptotic (%) [6]: 74% and 68%
Population Fragmented Nuclei (%) [6]: 25% and 20%
Population Healthy Nuclei (%) [6]: 61% and 63%
Population Hoechst High Intensity Objects (%) [6]: 5% and 4%
Population Membrane Permeable-Phenotype (%) [6]: 5% and 13%
Population Mitochondria Different-Phenotype (%) [6]: 3% and 8%
Population Mitotic Cells (%) [6]: 25% and 32%
Population Normal (%) [6]: 94% and 95%
Population Pyknosed Nuclei (%) [6]: 12% and 16%
Population Tubulin-Different-Phenotype (%) [6]: 5% and 9%
Total Cell Count [6]: 352 and 160
